Measured values reported in ChEMBL document CHEMBL3124896, “Optimization of the lactam side chain of 7-azaindenoisoquinoline topoisomerase I inhibitors and mechanism of action studies in cancer cells” (2014).
Each block holds one molecule with its values, some of them ahead of it. Active and inactive are the calls of the source. No cut-off for these calls is given here.

Columns and labels:
[1] = test system: HCT-116; assay: Cytotoxicity against human HCT116 cells transfected with Top1-siRNA after 72 hrs by MTT assay; format: functional; details: HCT-116, 72 h
Method in brief: (§1)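 Cells were seeded 24 h before dosing and exposed continuously for 72 h. Growth was read by colorimetric MTS assay and expressed relative to vehicle-treated controls set at 100. GI50 is the level giving 50% growth inhibition, from at least two independent determinations. HCT116 and siTop1 cells were kept in RPMI 1640/10% FBS with 100 μg/mL hygromycin; RC0.1 in RPMI 1640/10% FBS.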

[2] = test system: HCT-116; assay: Induction of DNA damage in human HCT116 cells assessed as induction of histone gamma-H2AX level at 1 uM after 1 hr by flow cytometry
[3] = biological target: T1, DNA topoisomerase 1 (Homo sapiens) (UniProt P11387); assay: Inhibition of human recombinant topoisomerase 1 in human HCT116 cells assessed as reversal of topoisomerase 1-DNA cleavage complex stabilization at 1 uM incubated for 1 hr followed by compound washout measured after 24 hrs by DNA immunoblotting analysis; format: cell-based; details: HCT-116
T1 sequence (whole entry): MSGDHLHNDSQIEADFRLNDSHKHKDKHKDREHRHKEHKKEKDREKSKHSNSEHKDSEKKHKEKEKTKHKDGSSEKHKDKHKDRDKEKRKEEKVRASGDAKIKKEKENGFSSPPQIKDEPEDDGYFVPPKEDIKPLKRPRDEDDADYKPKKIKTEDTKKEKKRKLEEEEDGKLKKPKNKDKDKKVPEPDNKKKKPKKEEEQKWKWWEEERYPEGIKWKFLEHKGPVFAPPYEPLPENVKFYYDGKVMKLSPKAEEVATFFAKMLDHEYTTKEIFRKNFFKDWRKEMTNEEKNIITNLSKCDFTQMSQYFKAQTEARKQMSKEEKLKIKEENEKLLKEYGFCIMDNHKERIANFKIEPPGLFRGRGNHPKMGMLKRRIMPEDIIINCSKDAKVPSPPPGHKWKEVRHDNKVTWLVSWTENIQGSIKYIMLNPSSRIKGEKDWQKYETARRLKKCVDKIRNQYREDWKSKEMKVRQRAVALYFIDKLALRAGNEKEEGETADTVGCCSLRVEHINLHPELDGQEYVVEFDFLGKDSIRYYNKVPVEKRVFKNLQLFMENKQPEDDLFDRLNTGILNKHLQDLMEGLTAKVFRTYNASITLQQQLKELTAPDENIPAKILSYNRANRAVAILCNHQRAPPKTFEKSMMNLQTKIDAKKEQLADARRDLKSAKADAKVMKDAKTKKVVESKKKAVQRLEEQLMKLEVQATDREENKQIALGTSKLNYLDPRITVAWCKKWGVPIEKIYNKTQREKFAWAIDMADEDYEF
Method in brief: (§2)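 10^6 HCT116 cells were treated with 1 μM for 1 h, and for reversal were held in drug-free medium for the set times. Cells were lysed with DNAzol and genomic DNA was isolated and sonicated. Serial dilutions were slot-blotted onto membranes and Top1–DNA complexes detected with the C21 anti-Top1 monoclonal antibody by immunoblotting (ICE method).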

[4] = test system: DU-145; assay: Resistance ratio of GI50 for human RC0.1 cells to GI50 for human DU145 cells; format: functional
Method in brief: (§3)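 Relative resistance = GI50 in the resistant subline divided by GI50 in the parental line. Both GI50s came from 72 h continuous-exposure MTS growth assays, each based on at least two independent determinations.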

[5] = Cytotoxicity against human H460 cells after 72 hrs by MTT assay; format: functional; details: NCI-H460, 72 h; method in brief: as §1
[6] = biological target: T1, DNA topoisomerase 1 (Homo sapiens); assay: Inhibition of human recombinant topoisomerase 1 in human HCT116 cells assessed as stabilization of topoisomerase 1-DNA cleavage complex at 1 uM after 1 hr by DNA immunoblotting analysis; format: cell-based; details: HCT-116; method in brief: as §2
[7] = Resistance ratio of GI50 for vinblastine-resistant human KBV1 cells to GI50 for human KB 3.1 cells; format: functional
[8] = Cytotoxicity against human KB 3.1 cells after 72 hrs by MTT assay; format: functional; details: KB 3-1, 72 h; method in brief: as §1
[9] = test system: HCT-116; assay: Resistance ratio of GI50 for human HCT116 cells transfected with Top1-siRNA to GI50 for human HCT116 cells; format: functional; method in brief: as §3
[10] = Resistance ratio of GI50 for human mitoxantrone-resistant H460 cells to GI50 for human H460 cells; format: functional; method in brief: as §3
[11] = biological target: T1, DNA topoisomerase 1 (Homo sapiens); assay: Inhibition of human recombinant topoisomerase 1 in human HCT116 cells assessed as DNA-protein cross linking at 1 uM after 1 hr; format: cell-based; details: HCT-116
Method in brief: (§4)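 In HCT116 cells, Top1 cleavage complexes were quantified as DNA–protein cross-links by alkaline elution, plotting the fraction of DNA retained on the filter against time. Persistence was read 1 h after drug removal. The negative control was untreated cells given 30 Gy irradiation to create strand breaks.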

[12] = Cytotoxicity against human RC0.1 cells after 72 hrs by MTT assay; format: functional; method in brief: as §1
[13] = test system: HCT-116; assay: Cell cycle arrest in human HCT116 cells at 1 uM incubated for 1 hr followed by compound washout measured up to 1 hr by propidium iodide staining-based FACS analysis; format: functional
Method in brief: (§5)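 HCT116 cells exposed to 1 μM drug for 1 h, then kept in drug-free medium for the stated times. Fixed cells were stained with propidium iodide and analysed by flow cytometry for DNA content histograms. Phase distributions were computed from the histograms.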

[14] = biological target: T1, DNA topoisomerase 1 (Homo sapiens); assay: Inhibition of human recombinant topoisomerase 1 in human HCT116 cells assessed as reversal of topoisomerase 1-DNA cleavage complex stabilization at 1 uM incubated for 1 hr followed by compound washout measured up to 6 hrs by DNA immunoblotting analysis; format: cell-based; details: HCT-116; method in brief: as §2
[15] = test system: HCT-116; assay: Cell cycle arrest in human HCT116 cells assessed as accumulation at G2 phase at 1 uM incubated for 1 hr followed by compound washout measured after 6 to 48 hrs by propidium iodide staining-based FACS analysis; format: functional; method in brief: as §5
[16] = Cytotoxicity against vinblastine-resistant human KBV1 cells after 72 hrs by MTT assay; format: functional; details: KB-V1, 72 h; method in brief: as §1
[17] = test system: HCT-116; assay: Cytotoxicity against human HCT116 cells after 72 hrs by MTT assay; format: functional; details: HCT-116, 72 h; method in brief: as §1
[18] = test system: DU-145; assay: Cytotoxicity against human DU145 cells after 72 hrs by MTT assay; format: functional; details: DU-145, 72 h; method in brief: as §1
[19] = Cytotoxicity against human mitoxantrone-resistant H460 cells after 72 hrs by MTT assay; format: functional; details: NCI-H460, 72 h; method in brief: as §1
[20] = biological target: T1, DNA topoisomerase 1 (Homo sapiens); assay: Inhibition of human recombinant topoisomerase 1 in human HCT116 cells assessed as DNA-protein cross linking at 1 uM incubated for 1 hr followed by compound washout measured after 1 hr; format: cell-based; details: HCT-116; method in brief: as §4
[21] = biological target: T1, DNA topoisomerase 1 (Homo sapiens); assay: Inhibition of human recombinant topoisomerase 1 using radiolabeled DNA as substrate after 20 mins by SDS-PAGE
Method in brief: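 A 117 bp oligonucleotide was 3′-end-labelled with [α-32P]dGTP by Klenow fill-in. Reactions were stopped with 0.5% SDS and run on 20% denaturing polyacrylamide gels. Cleavage bands were scored visually on a semiquantitative scale.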

[22] = test system: HCT-116; assay: Cell cycle arrest in human HCT116 cells at 1 uM after 1 hr by propidium iodide staining-based FACS analysis; format: functional; method in brief: as §5
[23] = test system: HCT-116; assay: Cell cycle arrest in human HCT116 cells assessed as accumulation at S phase at 1 uM incubated for 1 hr followed by compound washout measured after 3 hrs by propidium iodide staining-based FACS analysis; format: functional; method in brief: as §5
[24] = test system: OVCAR-3; assay: Cytotoxicity against human OVCAR3 cells by SRB assay; format: functional
[25] = test system: MCF7; assay: Cytotoxicity against human MCF7 cells by SRB assay; format: functional
[26] = test system: HOP-62; assay: Cytotoxicity against human HOP62 cells by SRB assay; format: functional
[27] = test system: DU-145; assay: Cytotoxicity against human DU145 cells by SRB assay; format: functional
[28] = test system: UACC-62; assay: Cytotoxicity against human UACC62 cells by SRB assay; format: functional
[29] = test system: SF-539; assay: Cytotoxicity against human SF539 cells by SRB assay; format: functional
[30] = test system: HCT-116; assay: Cytotoxicity against human HCT116 cells by SRB assay; format: functional
[31] = biological target: T1, DNA topoisomerase 1 (Homo sapiens); assay: Inhibition of human recombinant topoisomerase 1 using radiolabeled DNA as substrate at 0.1 to 100 uM after 20 mins by SDS-PAGE
Method in brief: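 Baculovirus-purified human recombinant Top1 with ~2 nM of a 117 bp oligonucleotide, 3′-end-labeled with [α-32P]dGTP by Klenow fill-in. Drugs at 0.1, 1, 10, 100 μM; 25 °C, 20 min. Stopped with 0.5% SDS, run on 20% denaturing PAGE, phosphorimaged. Cleavage bands scored visually against camptothecin standard.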

[32] = test system: SN12C; assay: Cytotoxicity against human SN12C cells by SRB assay; format: functional

SMILES: COc1cnc2c(c1)C(=O)c1c-2n(CCCN(C)CCO)c(=O)c2cc([N+](=O)[O-])ccc12
GI50 [24]: 180 nM
GI50 [25]: 13 nM
GI50 [26]: 28 nM
GI50 [27]: 36 nM
GI50 [28]: 29 nM
GI50 [29]: 34 nM
GI50 [30]: 49 nM
inhibition [31]: Active
GI50 [32]: 39 nM

SMILES: COc1cnc2c(c1)C(=O)c1c-2n(CCCN(C)C)c(=O)c2cc(OC)c(OC)cc12
inhibition [21]: Active

SMILES: COc1cccc2c1C(=O)c1c(O)c3c(c(O)c1C2=O)C[C@@](O)(C(=O)CO)C[C@@H]3O[C@H]1C[C@H](N)[C@H](O)[C@H](C)O1 [DOXORUBICIN]
GI50 [8]: 676 nM
GI50 [16]: > 1000 nM

SMILES: CC[C@@]1(O)C(=O)OCc2c1cc1n(c2=O)Cc2cc3c(CN(C)C)c(O)ccc3nc2-1 [TOPOTECAN]
inhibition [3]: Active
GI50 [5]: 44.7 nM
inhibition [6]: Active
RatioGI50 [10]: >22.39
inhibition [14]: Active
GI50 [19]: > 1000 nM

SMILES: CC[C@@]1(O)C(=O)OCc2c1cc1n(c2=O)Cc2cc3ccccc3nc2-1 [CAMPTOTHECIN]
GI50 [1]: 35.5 nM
Activity [2]: 40.9%
GI50 [12]: > 1000 nM
GI50 [17]: 17.4 nM
GI50 [18]: 18.2 nM
GI50 [25]: 13 nM

SMILES: CN(C)CCCn1c2c(c3ccc([N+](=O)[O-])cc3c1=O)C(=O)c1cccnc1-2
GI50 [24]: 3120 nM
GI50 [25]: 474 nM
GI50 [26]: 1940 nM
GI50 [27]: 1550 nM
GI50 [28]: 3400 nM
GI50 [29]: 3140 nM
GI50 [30]: 486 nM
inhibition [21]: Active
GI50 [32]: 1560 nM

The next lines start with results.

inhibition [3]: Active
inhibition [6]: Active
inhibition [11]: Active
inhibition [14]: Active
inhibition [20]: Active
inhibition [21]: Active
SMILES: COc1cnc2c(c1)C(=O)c1c-2n(CCCN2CCOCC2)c(=O)c2cc([N+](=O)[O-])ccc12
GI50 [1]: 112 nM
Activity [2]: 37.6%
RatioGI50 [4]: 7.41
GI50 [5]: 33.9 nM
RatioGI50 [7]: 0.74
GI50 [8]: 562 nM
RatioGI50 [9]: 0.89
RatioGI50 [10]: 5.25
GI50 [12]: 1050 nM
Activity [13]: Active
Activity [15]: Active
GI50 [16]: 417 nM
GI50 [17]: 126 nM
GI50 [18]: 141 nM
GI50 [19]: 178 nM
Activity [22]: Active
Activity [23]: Active

inhibition [21]: Active
SMILES: COc1cnc2c(c1)C(=O)c1c-2n(CCCN2CCOCC2)c(=O)c2cc(OC)c(OC)cc12

inhibition [31]: Active
SMILES: COc1cnc2c(c1)C(=O)c1c-2n(CCCN)c(=O)c2cc([N+](=O)[O-])ccc12
GI50 [24]: 98 nM
GI50 [25]: < 10 nM
GI50 [26]: 19 nM
GI50 [27]: 35 nM
GI50 [28]: 24 nM
GI50 [29]: 73 nM
GI50 [30]: 36 nM
GI50 [32]: 40 nM

inhibition [31]: Active
SMILES: COc1cnc2c(c1)C(=O)c1c-2n(CCCNCCO)c(=O)c2cc([N+](=O)[O-])ccc12
GI50 [24]: 35 nM
GI50 [25]: < 10 nM
GI50 [26]: < 10 nM
GI50 [27]: < 10 nM
GI50 [28]: < 10 nM
GI50 [29]: 14 nM
GI50 [30]: < 10 nM
GI50 [32]: < 10 nM

inhibition [21]: Active
SMILES: COc1cnc2c(c1)C(=O)c1c-2n(CCCN(C)C)c(=O)c2cc([N+](=O)[O-])ccc12

inhibition [21]: Active
SMILES: O=C1c2cccnc2-c2c1c1ccc([N+](=O)[O-])cc1c(=O)n2CCCN1CCOCC1

inhibition [31]: Active
SMILES: COc1cnc2c(c1)C(=O)c1c-2n(CCCN2CCC(O)CC2)c(=O)c2cc([N+](=O)[O-])ccc12
GI50 [24]: 58 nM
GI50 [25]: < 10 nM
GI50 [26]: < 10 nM
GI50 [27]: < 10 nM
GI50 [28]: < 10 nM
GI50 [29]: 10 nM
GI50 [30]: 10 nM
GI50 [32]: < 10 nM
